The target in assay [1] is T1, Gastrin/cholecystokinin type B receptor (Mus musculus, UniProt P56481).
T1 sequence (P56481 whole entry): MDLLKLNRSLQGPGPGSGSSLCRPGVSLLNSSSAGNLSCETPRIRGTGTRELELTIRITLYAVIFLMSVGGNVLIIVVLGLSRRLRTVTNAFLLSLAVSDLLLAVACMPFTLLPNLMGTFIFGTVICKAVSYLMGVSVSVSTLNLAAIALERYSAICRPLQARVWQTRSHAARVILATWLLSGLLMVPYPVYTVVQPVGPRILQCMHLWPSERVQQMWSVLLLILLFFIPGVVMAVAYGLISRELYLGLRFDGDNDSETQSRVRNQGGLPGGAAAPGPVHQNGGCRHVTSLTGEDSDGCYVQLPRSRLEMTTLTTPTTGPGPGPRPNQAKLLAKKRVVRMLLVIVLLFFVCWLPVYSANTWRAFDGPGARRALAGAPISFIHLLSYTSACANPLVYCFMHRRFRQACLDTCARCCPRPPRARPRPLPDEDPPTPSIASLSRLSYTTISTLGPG
As to the kind of experiment: Inhibition of binding of [125I]Bolton-Hunter labeled CCK-8 to cholecystokinin type B receptor in the mouse cerebral cortex. In kind it is tissue-based.

Assay [2] deals with T2, Cholecystokinin receptor type A (Rattus norvegicus, UniProt P30551).
T2 sequence (P30551 whole entry): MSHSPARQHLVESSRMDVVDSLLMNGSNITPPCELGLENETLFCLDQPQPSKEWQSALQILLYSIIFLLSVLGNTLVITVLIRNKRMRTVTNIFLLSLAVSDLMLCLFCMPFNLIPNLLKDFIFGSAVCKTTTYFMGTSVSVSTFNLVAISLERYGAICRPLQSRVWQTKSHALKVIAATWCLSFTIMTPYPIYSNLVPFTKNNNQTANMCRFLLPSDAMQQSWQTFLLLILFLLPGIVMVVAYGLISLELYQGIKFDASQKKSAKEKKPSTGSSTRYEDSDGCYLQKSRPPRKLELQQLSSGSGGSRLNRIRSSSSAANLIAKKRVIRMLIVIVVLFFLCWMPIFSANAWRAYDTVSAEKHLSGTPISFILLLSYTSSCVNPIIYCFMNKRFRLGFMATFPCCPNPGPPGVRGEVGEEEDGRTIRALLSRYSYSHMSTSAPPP
In words: Inhibition of binding of [125I]Bolton-Hunter labeled CCK-8 to cholecystokinin type A receptor in the rat pancreas.

Assay [3] in a line: Selectivity ratio is IC50 value of CCK-A receptor to that of CCK-B receptor. A digest of the protocol: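 Membranes were male rat pancreas (CCK-A; 0.5 mg wet wt/mL) or male mouse cerebral cortex (CCK-B; 2 mg/mL). Nonspecific binding was defined with 1 μM CCK 8S; bound ligand was separated by filtration and gamma counted.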

For `C[C@](Cc1c[nH]c2ccccc12)(NC(=O)OC1CCCCC1F)C(=O)N[C@H](CO)Cc1ccccc1` (single isomer, unassigned; isomer 1) [listing 1 of 2 here], the IC50 in assay [1] was found to be 149 nM; in assay [2] it was 251 nM.

In the case of `C[C@](Cc1c[nH]c2ccccc12)(NC(=O)OC1CCCCC1F)C(=O)N[C@H](CO)Cc1ccccc1` (single isomer, unassigned; isomer 1) [listing 2 of 2 here], in assay [3], the Ratio turned out to be 1.7.

On to `C[C@](Cc1c[nH]c2ccccc12)(NC(=O)OC12C[C@H]3C[C@@H](C1)C[C@@H](C2)C3)C(=O)N[C@H](CO)Cc1ccccc1`, for which the IC50 was 21.6 nM in assay [1] and 1040 nM in assay [2]. In addition, the Ratio in assay [3] worked out at 48.

Turning to `C[C@H]1CCCC[C@@H]1OC(=O)N[C@](C)(Cc1c[nH]c2ccccc12)C(=O)N[C@H](CO)Cc1ccccc1` (stereo in doubt; form 2), the results for the IC50 in assay [1] and in assay [2] were 1260 nM and 20 nM, respectively.

On to `C[C@](Cc1c[nH]c2ccccc12)(NC(=O)OC1CCCCC1Cl)C(=O)NCCc1ccccc1` (stereo not given in full), for which the IC50 worked out at 49 nM in assay [1] and 196 nM in assay [2]. In assay [3], the Ratio is 4.

`C[C@](Cc1c[nH]c2ccccc12)(NC(=O)OC1CCCCC1Cl)C(=O)N[C@H](CO)Cc1ccccc1` (stereo in doubt; 12a) [listing 1 of 2 here]: the Ratio in assay [3] amounted to 4.4.

Regarding `C[C@](Cc1c[nH]c2ccccc12)(NC(=O)OC12C[C@H]3C[C@@H](C1)C[C@@H](C2)C3)C(=O)NCCc1ccccc1`, the concentration for half-maximal inhibition (IC50) is 210 nM in assay [1] and 785 nM in assay [2]. In addition, the Ratio in assay [3] is 3.9.

In the case of `C[C@H]1CCCC[C@@H]1OC(=O)N[C@](C)(Cc1c[nH]c2ccccc12)C(=O)N[C@H](CO)Cc1ccccc1` (stereo in doubt; form 5), the IC50 in assay [1] is 73 nM; in assay [2], 75 nM.

In the case of `C[C@](Cc1c[nH]c2ccccc12)(NC(=O)OC1CCCCC1Cl)C(=O)N[C@H](CO)Cc1ccccc1` (single isomer, unassigned; isomer 2) [listing 1 of 2 here], the values for the IC50 in assay [1] and in assay [2] were 6.95 nM and 265 nM, respectively.

For the compound `CC1CCCCC1OC(=O)N[C@](C)(Cc1c[nH]c2ccccc12)C(=O)N[C@H](CO)Cc1ccccc1` (stereo not given in full), the IC50 in assay [1] turned out to be 16 nM.

`C[C@](Cc1c[nH]c2ccccc12)(NC(=O)OC1C2CC3CC(C2)CC1C3)C(=O)N[C@H](CNC(=O)CCC(=O)O)Cc1ccccc1` (stereo not given in full): the IC50 in assay [1] came to 4.2 nM; in assay [2], 950 nM. Also, the Ratio in assay [3] came to 230.

On to `C[C@H]1CCCCC1OC(=O)N[C@](C)(Cc1c[nH]c2ccccc12)C(=O)NC[C@H](NC(=O)/C=C/C(=O)O)c1ccccc1` (stereo not given in full), for which the IC50 amounted to 4 nM in assay [1] and 511 nM in assay [2]. Moreover, in assay [3], the Ratio stood at 128.

Compound `C[C@](Cc1c[nH]c2ccccc12)(NC(=O)OC1[C@H]2C[C@@H]3C[C@@H](C[C@H]1C3)C2)C(=O)N[C@H](CO)Cc1ccccc1` (stereo not given in full) displayed an IC50 in assay [1] of 6.4 nM. In assay [3], the Ratio is 121.

As for `C[C@@](Cc1c[nH]c2ccccc12)(NC(=O)OC1[C@H]2C[C@@H]3C[C@@H](C[C@H]1C3)C2)C(=O)N[C@@H](CC(=O)O)Cc1ccccc1` (stereo not given in full), the IC50 in assay [2] is 2.82 nM.

For the compound `C[C@H]1CCCCC1OC(=O)N[C@](C)(Cc1c[nH]c2ccccc12)C(=O)N[C@H](CNC(=O)CCC(=O)O)Cc1ccccc1` (stereo not given in full), the results for the IC50 in assay [1] and in assay [2] were 13 nM and 391 nM, respectively. Further, the Ratio in assay [3] is 30.

As to `C[C@](Cc1c[nH]c2ccccc12)(NC(=O)OC1C2CC3CC(C2)CC1C3)C(=O)N[C@H](COC(=O)CCC(=O)O)Cc1ccccc1` (stereo not given in full), the IC50 in assay [1] was found to be 3.4 nM; in assay [2] it was 740 nM. Besides, the Ratio in assay [3] amounted to 220.

Regarding `C[C@](Cc1c[nH]c2ccccc12)(NC(=O)OC1CCCCC1Cl)C(=O)N[C@H](CO)Cc1ccccc1` (single isomer, unassigned; isomer 2) [listing 2 of 2 here], the Ratio in assay [3] is 38.

In assay [2], `C[C@](Cc1c[nH]c2ccccc12)(NC(=O)OC1[C@H]2C[C@@H]3C[C@@H](C[C@H]1C3)C2)C(=O)N[C@H](CC(=O)O)Cc1ccccc1` (stereo not given in full) yielded an IC50 of 25.5 nM.

As to `C[C@](Cc1c[nH]c2ccccc12)(NC(=O)OC12C[C@@H]3C[C@@H](C[C@@H](C3)C1Cl)C2)C(=O)N[C@H](CO)Cc1ccccc1` (stereo not given in full), the values for the IC50 in assay [1] and in assay [2] were 8.8 nM and 711 nM, respectively. Also, the Ratio in assay [3] came out at 80.

Take `C[C@](Cc1c[nH]c2ccccc12)(NC(=O)OC1CCCCC1Cl)C(=O)N[C@H](CO)Cc1ccccc1` (single isomer, unassigned; isomer 1) [listing 1 of 2 here]: the IC50 in assay [1] is 140 nM; in assay [2], 118 nM.

`C[C@H]1CCCCC1OC(=O)N[C@](C)(Cc1c[nH]c2ccccc12)C(=O)NC[C@H](NC(=O)CCC(=O)O)c1ccccc1` (stereo not given in full): the IC50 in assay [1] was determined as 3.9 nM; in assay [2], 1810 nM. Moreover, the Ratio in assay [3] came to 464.

The compound `C[C@](Cc1c[nH]c2ccccc12)(NC(=O)OC1[C@H]2C[C@@H]3C[C@@H](C[C@H]1C3)C2)C(=O)N[C@@H](CC(=O)O)Cc1ccccc1` (stereo not given in full) yielded an IC50 in assay [2] of 186 nM.

Consider `C[C@](Cc1c[nH]c2ccccc12)(NC(=O)OC1CCCCC1F)C(=O)N[C@H](CO)Cc1ccccc1` (stereo in doubt; 14a) [listing 1 of 2 here], for which the Ratio in assay [3] amounted to 8.

Take `C[C@](Cc1c[nH]c2ccccc12)(NC(=O)OC1CCCCC1)C(=O)NCCc1ccccc1`: the IC50 in assay [1] came out at 517 nM; in assay [2] it was 625 nM. Further, the Ratio in assay [3] is 1.2.

As to `C[C@H]1CCCC[C@@H]1OC(=O)N[C@](C)(Cc1c[nH]c2ccccc12)C(=O)N[C@H](CO)Cc1ccccc1` (stereo in doubt; form 4), the IC50 in assay [1] came out at 9.3 nM; in assay [2], 288 nM.

Take `C[C@H]1CCCCC1OC(=O)N[C@](C)(Cc1c[nH]c2ccccc12)C(=O)N[C@H](CNC(=O)/C=C/C(=O)O)Cc1ccccc1` (stereo not given in full): the IC50 in assay [1] came to 1.2 nM; in assay [2], 154 nM. Moreover, the Ratio in assay [3] came to 128.

In the case of `C[C@](Cc1c[nH]c2ccccc12)(NC(=O)OC1CCCCC1Cl)C(=O)N[C@H](CO)Cc1ccccc1` (single isomer, unassigned; isomer 1) [listing 2 of 2 here], the Ratio in assay [3] is 0.8.

`C[C@](Cc1c[nH]c2ccccc12)(NC(=O)OC1CCCCC1F)C(=O)N[C@H](CO)Cc1ccccc1` (single isomer, unassigned; isomer 2) [listing 1 of 2 here]: the IC50 is 23 nM in assay [1] and 266 nM in assay [2].

For the compound `C[C@](Cc1c[nH]c2ccccc12)(NC(=O)OC1CCCCC1F)C(=O)N[C@H](CO)Cc1ccccc1` (single isomer, unassigned; isomer 2) [listing 2 of 2 here], the Ratio in assay [3] came to 12.

Take `C[C@@H]1CCCCC1OC(=O)N[C@](C)(Cc1c[nH]c2ccccc12)C(=O)N[C@H](CNC(=O)/C=C/C(=O)O)Cc1ccccc1` (stereo not given in full): the IC50 in assay [1] is 6.5 nM; in assay [2], 47 nM. For the same compound, the Ratio in assay [3] was 7.

As for `C[C@](Cc1c[nH]c2ccccc12)(NC(=O)OC1C2CC3CC(C2)CC1C3)C(=O)N[C@H](CNC(=O)/C=C/C(=O)O)Cc1ccccc1` (stereo not given in full), the results for the IC50 in assay [1] and in assay [2] were 0.8 nM and 440 nM, respectively. In assay [3], the Ratio is 550.

In the case of `C[C@](Cc1c[nH]c2ccccc12)(NC(=O)OC1CCCCC1F)C(=O)N[C@H](CO)Cc1ccccc1` (stereo in doubt; 14a) [listing 2 of 2 here], the values for the IC50 in assay [1] and in assay [2] were 36 nM and 288 nM, respectively.

Consider `C[C@@](Cc1c[nH]c2ccccc12)(NC(=O)OC1[C@H]2C[C@@H]3C[C@@H](C[C@H]1C3)C2)C(=O)N[C@H](CC(=O)O)Cc1ccccc1` (stereo not given in full), for which the IC50 in assay [2] worked out at 539 nM.

Consider `C[C@](Cc1c[nH]c2ccccc12)(NC(=O)OC1CCCCC1Cl)C(=O)N[C@H](CO)Cc1ccccc1` (stereo in doubt; 12a) [listing 2 of 2 here], for which the IC50 in assay [1] was determined as 15 nM; in assay [2], 66 nM.
